Assay results as given in ChEMBL document CHEMBL5143722, “Antimicrobial Peptides against Multidrug-Resistant Pseudomonas aeruginosa Biofilm from Cystic Fibrosis Patients” (J Med Chem, 2022).
Activity calls are given as the source filed them. No cut-off for these calls is given here.

Columns and labels:
[1] = Drug degradation in cystic fibrosis patient derived sputum assessed as remaining activity at 100 uM measured after 30 mins by RP-HPLC analysis; type: ADME, tissue-based; settings: human, read-out: Drug degradation
Summary of the method: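 Pooled CF patient sputum diluted 10-fold in Ca/Mg-free DPBS, centrifuged at 1000 rpm for 10 min. Peptide added to the supernatant at 100 μM final and held at 37 °C. Stopped with 10% HCl. Residual peptide measured by RP-HPLC on C18 with a 20–60% ACN gradient (0.1% TFA) over 50 min, as % of the unincubated mixture.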

Pseudomonas aeruginosa [2] = test: Drug resistance in Pseudomonas aeruginosa clinical isolate 24 in BM2 medium assessed as fold change in MIC
Pseudomonas aeruginosa [3] = test: Antibiofilm activity against Pseudomonas aeruginosa clinical isolate 24 in basal medium 2 at 12.5 to 100 uM incubated for 24 hrs by resazurin staining based microtiter plate method; type: functional, organism-based; settings: dose 12.5-100 µM
Pseudomonas aeruginosa [4] = test: Antibiofilm activity against Pseudomonas aeruginosa clinical isolate 46 assessed as inhibition of biofilm formation at MIC incubated for 24 hrs by crystal violet staining based microtiter plate method; type: functional, organism-based
Summary of the method: (§1)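 Washed overnight cultures in BM2 medium at 1 × 10^6 CFU/mL with 2-fold serial peptide dilutions in a U-bottom 96-well plate. Incubated 24 h at 37 °C without agitation. Unattached cells washed off, then 0.1% crystal violet stain read at 590 nm. No-bacteria blanks. Biomass expressed as % of untreated biofilm. At least three biological repeats.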

Pseudomonas aeruginosa [5] = test: Antibiofilm activity against Pseudomonas aeruginosa PAO1 in basal medium 2 at 12.5 to 100 uM incubated for 24 hrs by resazurin staining based microtiter plate method; type: functional, organism-based; settings: dose 12.5-100 µM
Pseudomonas aeruginosa [6] = test: Induction of biofilm degradation of Pseudomonas aeruginosa clinical isolate 59 at 50 uM incubated for 1 hr by crystal violet staining analysis relative to control; type: functional
Summary of the method: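 Inoculum of 1 × 10^6 CFU/mL was grown 24 h at 37 °C without agitation to form biofilm. Wells were rinsed of unattached bacteria and exposed for 1 h to serial peptide dilutions (1.56–50 μM). They were then washed, stained with 0.1% crystal violet, and read at 590 nm with no-bacteria blanks. Biomass is given as % of untreated biofilm.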

Pseudomonas aeruginosa [7] = test: Antibiofilm activity against Pseudomonas aeruginosa clinical isolate 995 assessed as inhibition of biofilm formation at MIC incubated for 24 hrs by crystal violet staining based microtiter plate method; type: functional, organism-based; summary of the method: as §1
Pseudomonas aeruginosa [8] = test: Antibiofilm activity against Pseudomonas aeruginosa clinical isolate 25 assessed as inhibition of biofilm formation at MIC incubated for 24 hrs by crystal violet staining based microtiter plate method; type: functional, organism-based; summary of the method: as §1
Pseudomonas aeruginosa [9] = test: Drug resistance in Pseudomonas aeruginosa PAO1 in BM2 medium assessed as fold change in MIC
Pseudomonas aeruginosa [10] = test: Antibiofilm activity against Pseudomonas aeruginosa clinical isolate 99 assessed as inhibition of biofilm formation at MIC incubated for 24 hrs by crystal violet staining based microtiter plate method; type: functional, organism-based; summary of the method: as §1
Pseudomonas aeruginosa [11] = test: Antibiofilm activity against Pseudomonas aeruginosa clinical isolate 24 assessed as inhibition of biofilm formation at MIC incubated for 24 hrs by crystal violet staining based microtiter plate method; type: functional, organism-based; summary of the method: as §1
Pseudomonas aeruginosa [12] = test: Induction of biofilm degradation of Pseudomonas aeruginosa clinical isolate 172 at sub MIC concentration incubated for 1 hr by crystal violet staining analysis; type: functional
Summary of the method: (§2)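 Bacteria at 1 × 10^6 CFU/mL in BM2 grown static at 37 °C for 24 h to form biofilm. Wells rinsed of unattached cells, then exposed for 1 h to serial peptide dilutions (1.56–50 μM). Washed, stained with 0.1% crystal violet, A590 read. Biomass given as % of untreated biofilm; no-bacteria wells as blanks. At least three biological repeats.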

[13] = tested on: Pseudomonas aeruginosa PAO1; test: Induction of biofilm degradation of Pseudomonas aeruginosa PAO1 in cystic fibrosis patient sputum at 10 uM incubated for 48 hr by resazurin staining based confocal microscopy analysis
Pseudomonas aeruginosa [14] = test: Induction of biofilm degradation of Pseudomonas aeruginosa clinical isolate 59 at sub MIC concentration incubated for 1 hr by crystal violet staining analysis; type: functional; summary of the method: as §2
Pseudomonas aeruginosa [15] = test: Induction of biofilm degradation of Pseudomonas aeruginosa clinical isolate 72 at sub MIC concentration incubated for 1 hr by crystal violet staining analysis; type: functional; summary of the method: as §2
Pseudomonas aeruginosa [16] = test: Antibiofilm activity against Pseudomonas aeruginosa clinical isolate 59 assessed as inhibition of biofilm formation at 1.56 uM incubated for 24 hrs by crystal violet staining based microtiter plate method; type: functional, organism-based; summary of the method: as §1
Pseudomonas aeruginosa [17] = test: Antibiofilm activity against Pseudomonas aeruginosa clinical isolate 24 assessed as inhibition of biofilm formation at 1.56 uM incubated for 24 hrs by crystal violet staining based microtiter plate method; type: functional, organism-based; summary of the method: as §1
Pseudomonas aeruginosa [18] = test: Antibiofilm activity against Pseudomonas aeruginosa clinical isolate 172 assessed as inhibition of biofilm formation at 1.56 uM incubated for 24 hrs by crystal violet staining based microtiter plate method; type: functional, organism-based; summary of the method: as §1
Pseudomonas aeruginosa [19] = test: Antibiofilm activity against Pseudomonas aeruginosa clinical isolate 629 assessed as inhibition of biofilm formation at 1.56 uM incubated for 24 hrs by crystal violet staining based microtiter plate method; type: functional, organism-based; summary of the method: as §1
Pseudomonas aeruginosa [20] = test: Antibiofilm activity against Pseudomonas aeruginosa clinical isolate 40 assessed as inhibition of biofilm formation at 1.56 uM incubated for 24 hrs by crystal violet staining based microtiter plate method; type: functional, organism-based; summary of the method: as §1
Pseudomonas aeruginosa [21] = test: Antibiofilm activity against Pseudomonas aeruginosa clinical isolate 24 in artificial sputum medium at 25 uM incubated for 24 hrs by resazurin staining based microtiter plate method relative to control; type: functional
Summary of the method: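 Overnight cultures were washed, resuspended in BM2 to OD ~0.05, and diluted 1:100 into artificial sputum medium (pH 6.9). Biofilms grew 3 days at 37 °C with aerobic agitation in 24-well plates. Peptides (12.5–100 μM) were then added for 24 h with agitation. Biofilm was disrupted with cellulase for 1 h at 37 °C. Resazurin (0.02%) was added for 1–2 h, fluorescence read at ex 530/em 590 nm, and viability expressed as % of untreated wells.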

Pseudomonas aeruginosa [22] = test: Induction of biofilm degradation of Pseudomonas aeruginosa clinical isolate 59 at 12.5 uM incubated for 1 hr by crystal violet staining analysis
Pseudomonas aeruginosa [23] = test: Antibiofilm activity against Pseudomonas aeruginosa clinical isolate 82 in artificial sputum medium at 50 uM incubated for 24 hrs by resazurin staining based microtiter plate method; type: functional, organism-based
Summary of the method: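 Washed overnight culture set to OD ~0.05 in BM2, diluted 1:100 into artificial sputum medium (pH 6.9) in 24-well plates. Grown 3 days aerobically at 37 °C with agitation. Peptides (12.5–100 μM) added for 24 h with agitation. Biofilm disrupted by cellulase for 1 h at 37 °C. Resazurin 0.02% for 1–2 h, fluorescence ex 530/em 590 nm; viability as % of untreated wells.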

Pseudomonas aeruginosa [24] = test: Induction of biofilm degradation of Pseudomonas aeruginosa clinical isolate 82 derived from cystic fibrosis patient sputum at 1.56 to 50 uM by crystal violet based staining analysis; type: functional; settings: dose 1.56-50 µM
Summary of the method: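 Biofilm grown from 1 × 10^6 CFU/mL in pooled CF patient sputum diluted 10-fold with BM2, static, 37 °C, 24 h. Unattached cells rinsed off, then serial peptide dilutions (1.56–50 μM) applied for 1 h. Washed and stained with 0.1% crystal violet, read at 590 nm. Reported as % of untreated biomass, with no-bacteria blanks.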

Pseudomonas aeruginosa [25] = test: Induction of biofilm degradation of Pseudomonas aeruginosa clinical isolate 59 at 1.56 uM incubated for 1 hr by crystal violet staining analysis; type: functional; summary of the method: as §2

SMILES: CC[C@H](C)[C@H](NC(=O)[C@H](CCCCN)NC(=O)[C@H](CCC(=O)O)NC(=O)[C@H](CCCCN)NC(=O)[C@H](CO)NC(=O)[C@H](CCCCN)NC(=O)[C@H](CCCNC(=N)N)NC(=O)[C@H](Cc1ccccc1)NC(=O)[C@H](Cc1ccccc1)NC(=O)[C@H](CC(=O)O)NC(=O)CNC(=O)[C@H](CC(C)C)NC(=O)[C@@H](N)CC(C)C)C(=O)NCC(=O)N[C@@H](CCCCN)C(=O)N[C@@H](CCC(=O)O)C(=O)N[C@@H](Cc1ccccc1)C(=O)N[C@@H](CCCCN)C(=O)N[C@@H](CCCNC(=N)N)C(=O)N[C@H](C(=O)N[C@H](C(=O)N[C@@H](CCC(N)=O)C(=O)N[C@@H](CCCNC(=N)N)C(=O)N[C@H](C(=O)N[C@@H](CCCCN)C(=O)N[C@@H](CC(=O)O)C(=O)N[C@@H](Cc1ccccc1)C(=O)N[C@@H](CC(C)C)C(=O)N[C@@H](CCCNC(=N)N)C(=O)N[C@@H](CC(N)=O)C(=O)N[C@@H](CC(C)C)C(=O)N[C@H](C(=O)N1CCC[C@H]1C(=O)N[C@@H](CCCNC(=N)N)C(=O)N[C@H](C(=O)N[C@@H](CCC(=O)O)C(=O)N[C@@H](CO)C(N)=O)[C@@H](C)O)C(C)C)[C@@H](C)CC)C(C)C)[C@@H](C)CC
- metabolised at 0.5 h, 100 µM [1]: 100%
- fold change (FC) (Pseudomonas aeruginosa [2]): <20
- Activity (Pseudomonas aeruginosa [3]): Active
- inhibition (Pseudomonas aeruginosa [4]): Active
- Activity (Pseudomonas aeruginosa [5]): Active
- Activity (Pseudomonas aeruginosa [6]): 40%
- inhibition (Pseudomonas aeruginosa [7]): Active
- inhibition (Pseudomonas aeruginosa [8]): Active
- fold change (FC) (Pseudomonas aeruginosa [9]): <20
- inhibition (Pseudomonas aeruginosa [10]): Active
- inhibition (Pseudomonas aeruginosa [11]): Active

SMILES: CC(C)C[C@H](NC(=O)[C@H](CC(C)C)NC(=O)[C@H](CC(C)C)NC(=O)[C@H](CC(C)C)NC(=O)[C@H](CC(C)C)NC(=O)[C@H](CC(C)C)NC(=O)[C@H](CC(C)C)NC(=O)[C@H](CC(C)C)NC(=O)[C@H](CC(C)C)NC(=O)[C@H](CCCCN)NC(=O)[C@H](CCCCN)NC(=O)[C@@H](N)CCCCN)C(=O)N[C@@H](CCCCN)C(=O)N[C@@H](CCCCN)C(=O)N[C@@H](CCCCN)C(N)=O
- Activity (Pseudomonas aeruginosa [3]): Active
- Activity (Pseudomonas aeruginosa [5]): Active
- Activity (Pseudomonas aeruginosa [6]): 40%
- Activity (Pseudomonas aeruginosa [12]): Active
- Activity [13]: Active
- Activity (Pseudomonas aeruginosa [14]): Active
- Activity (Pseudomonas aeruginosa [15]): Active

SMILES: CC(C)C[C@H](NC(=O)[C@H](CC(C)C)NC(=O)[C@H](CCCCN)NC(=O)[C@H](CC(C)C)NC(=O)[C@H](CC(C)C)NC(=O)[C@H](CCCCN)NC(=O)[C@H](CCCCN)NC(=O)[C@H](CC(C)C)NC(=O)[C@H](CC(C)C)NC(=O)[C@H](CCCCN)NC(=O)[C@H](CCCCN)NC(=O)[C@H](CC(C)C)NC(=O)[C@H](CC(C)C)NC(=O)[C@H](CCCCN)NC(=O)[C@@H](N)CC(C)C)C(N)=O
- fold change (FC) (Pseudomonas aeruginosa [2]): <20
- inhibition (Pseudomonas aeruginosa [16]): Active
- inhibition (Pseudomonas aeruginosa [17]): Active
- inhibition (Pseudomonas aeruginosa [18]): Active
- inhibition (Pseudomonas aeruginosa [19]): Active
- inhibition (Pseudomonas aeruginosa [20]): Active
- Activity (Pseudomonas aeruginosa [21]): 41.24%
- inhibition (Pseudomonas aeruginosa [4]): Active
- Activity [13]: Active
- inhibition (Pseudomonas aeruginosa [7]): Active
- Activity (Pseudomonas aeruginosa [22]): Active
- inhibition (Pseudomonas aeruginosa [8]): Active
- Activity (Pseudomonas aeruginosa [23]): Active
- fold change (FC) (Pseudomonas aeruginosa [9]): <20
- Activity (Pseudomonas aeruginosa [24]): Active
- inhibition (Pseudomonas aeruginosa [10]): Active
- inhibition (Pseudomonas aeruginosa [11]): Active
- Activity (Pseudomonas aeruginosa [25]): Active
